Laboratory results as given in BindingDB's records for doi:10.1021/np070447m (2008).
pIC50: −log10 of the molar value.

How the values were obtained:
[1] = molecular target: Platelet-derived growth factor receptor beta (Homo sapiens, UniProt P09619); experiment: Inhibition of recombinant PDGFRbeta
[2] = molecular target: T1, Receptor-type tyrosine-protein kinase FLT3 (Homo sapiens, UniProt P36888); experiment: Inhibition of recombinant FLT3
T1 sequence (P36888 whole entry): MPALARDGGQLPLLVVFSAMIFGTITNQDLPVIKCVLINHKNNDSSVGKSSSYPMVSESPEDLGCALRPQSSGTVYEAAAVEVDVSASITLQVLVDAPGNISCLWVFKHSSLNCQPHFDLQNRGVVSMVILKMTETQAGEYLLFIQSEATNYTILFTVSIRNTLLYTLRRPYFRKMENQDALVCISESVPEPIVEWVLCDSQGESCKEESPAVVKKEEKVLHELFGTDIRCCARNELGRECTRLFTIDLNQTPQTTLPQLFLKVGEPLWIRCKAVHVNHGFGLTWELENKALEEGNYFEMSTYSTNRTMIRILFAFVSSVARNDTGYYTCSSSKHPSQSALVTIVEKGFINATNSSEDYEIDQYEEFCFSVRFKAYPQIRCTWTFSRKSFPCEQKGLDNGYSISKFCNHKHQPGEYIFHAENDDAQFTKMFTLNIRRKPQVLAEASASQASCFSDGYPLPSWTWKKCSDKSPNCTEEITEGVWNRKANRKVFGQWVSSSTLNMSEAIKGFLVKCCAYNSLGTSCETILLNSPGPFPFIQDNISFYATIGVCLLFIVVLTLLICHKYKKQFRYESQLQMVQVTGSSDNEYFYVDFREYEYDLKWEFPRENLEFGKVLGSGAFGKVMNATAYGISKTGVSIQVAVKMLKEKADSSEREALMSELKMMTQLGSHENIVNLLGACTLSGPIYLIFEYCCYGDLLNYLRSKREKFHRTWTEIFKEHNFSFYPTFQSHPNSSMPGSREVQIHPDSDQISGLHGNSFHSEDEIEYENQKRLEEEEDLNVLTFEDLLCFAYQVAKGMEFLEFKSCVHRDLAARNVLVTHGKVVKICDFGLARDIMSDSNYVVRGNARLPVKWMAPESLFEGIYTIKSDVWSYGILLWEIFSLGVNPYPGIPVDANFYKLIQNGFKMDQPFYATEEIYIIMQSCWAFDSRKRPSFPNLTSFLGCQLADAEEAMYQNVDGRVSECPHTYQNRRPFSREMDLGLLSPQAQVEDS
Outline: (§1)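 Purified recombinant kinase, 50 µL reaction. 1 µM [γ-33P]-ATP with substrate; compound added in 10% DMSO. Tested over several concentrations; IC50 in g/mL.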

[3] = molecular target: Vascular endothelial growth factor receptor 3 (Homo sapiens, UniProt P35916); experiment: Inhibition of recombinant VEGFR3; outline: as §1
Insulin receptor = Insulin receptor (Homo sapiens, UniProt P06213); experiment: Inhibition of recombinant INSR
[4] = molecular target: Casein kinase II subunit alpha (Homo sapiens, UniProt P68400); experiment: Inhibition of recombinant CK2alpha1; outline: as §1
[5] = molecular target: Hepatocyte growth factor receptor (Homo sapiens, UniProt P08581); experiment: Inhibition of recombinant MET
[6] = molecular target: Cyclin-dependent kinase 4/G1/S-specific cyclin-D1 (Homo sapiens, UniProt P11802); experiment: Inhibition of recombinant CDK4/CycD1
[7] = molecular target: Insulin-like growth factor 1 receptor (Homo sapiens, UniProt P08069); experiment: Inhibition of recombinant IGF1R; outline: as §1
[8] = molecular target: Serine/threonine-protein kinase PLK1 (Homo sapiens, UniProt P53350); experiment: Inhibition of recombinant PLK1
[9] = molecular target: Cyclin-dependent kinase 2 (Homo sapiens, UniProt P24941); experiment: Inhibition of recombinant CDK2/CycA; outline: as §1
[10] = molecular target: Receptor tyrosine-protein kinase erbB-2 (Homo sapiens, UniProt P04626); experiment: Inhibition of recombinant ERBB2
Aurora kinase A = molecular target: T2, Aurora kinase A (Homo sapiens, UniProt O14965); experiment: Inhibition of recombinant Aurora A; outline: as §1
T2 sequence (O14965 whole entry): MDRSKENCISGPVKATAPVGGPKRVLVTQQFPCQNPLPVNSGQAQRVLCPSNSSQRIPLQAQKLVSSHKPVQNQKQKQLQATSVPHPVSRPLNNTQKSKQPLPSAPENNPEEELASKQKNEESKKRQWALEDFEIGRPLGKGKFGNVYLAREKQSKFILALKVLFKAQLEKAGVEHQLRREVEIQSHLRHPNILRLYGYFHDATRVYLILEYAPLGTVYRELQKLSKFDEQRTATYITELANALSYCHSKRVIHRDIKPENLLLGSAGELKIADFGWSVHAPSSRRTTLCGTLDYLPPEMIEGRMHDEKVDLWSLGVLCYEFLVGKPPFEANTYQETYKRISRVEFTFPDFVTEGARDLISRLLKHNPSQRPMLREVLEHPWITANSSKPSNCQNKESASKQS

[11] = molecular target: RAC-alpha serine/threonine-protein kinase (Homo sapiens, UniProt P31749); experiment: Inhibition of recombinant AKT1; outline: as §1
[12] = molecular target: Vascular endothelial growth factor receptor 2 (Homo sapiens, UniProt P35968); experiment: Inhibition of recombinant VEGFR2; outline: as §1

Sequence of RAC-alpha serine/threonine-protein kinase (P31749 whole entry): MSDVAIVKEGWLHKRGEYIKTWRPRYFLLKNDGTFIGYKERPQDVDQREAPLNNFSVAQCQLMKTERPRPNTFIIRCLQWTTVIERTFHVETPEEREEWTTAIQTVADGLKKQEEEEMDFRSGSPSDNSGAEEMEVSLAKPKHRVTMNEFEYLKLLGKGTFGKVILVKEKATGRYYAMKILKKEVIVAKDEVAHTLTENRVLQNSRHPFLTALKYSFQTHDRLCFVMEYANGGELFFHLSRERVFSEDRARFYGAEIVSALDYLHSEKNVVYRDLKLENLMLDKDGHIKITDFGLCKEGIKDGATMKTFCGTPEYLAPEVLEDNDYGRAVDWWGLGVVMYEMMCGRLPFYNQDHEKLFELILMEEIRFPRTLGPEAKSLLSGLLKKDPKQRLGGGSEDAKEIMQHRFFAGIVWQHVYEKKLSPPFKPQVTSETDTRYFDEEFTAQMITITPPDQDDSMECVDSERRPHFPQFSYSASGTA
Sequence of Receptor tyrosine-protein kinase erbB-2 (P04626 whole entry): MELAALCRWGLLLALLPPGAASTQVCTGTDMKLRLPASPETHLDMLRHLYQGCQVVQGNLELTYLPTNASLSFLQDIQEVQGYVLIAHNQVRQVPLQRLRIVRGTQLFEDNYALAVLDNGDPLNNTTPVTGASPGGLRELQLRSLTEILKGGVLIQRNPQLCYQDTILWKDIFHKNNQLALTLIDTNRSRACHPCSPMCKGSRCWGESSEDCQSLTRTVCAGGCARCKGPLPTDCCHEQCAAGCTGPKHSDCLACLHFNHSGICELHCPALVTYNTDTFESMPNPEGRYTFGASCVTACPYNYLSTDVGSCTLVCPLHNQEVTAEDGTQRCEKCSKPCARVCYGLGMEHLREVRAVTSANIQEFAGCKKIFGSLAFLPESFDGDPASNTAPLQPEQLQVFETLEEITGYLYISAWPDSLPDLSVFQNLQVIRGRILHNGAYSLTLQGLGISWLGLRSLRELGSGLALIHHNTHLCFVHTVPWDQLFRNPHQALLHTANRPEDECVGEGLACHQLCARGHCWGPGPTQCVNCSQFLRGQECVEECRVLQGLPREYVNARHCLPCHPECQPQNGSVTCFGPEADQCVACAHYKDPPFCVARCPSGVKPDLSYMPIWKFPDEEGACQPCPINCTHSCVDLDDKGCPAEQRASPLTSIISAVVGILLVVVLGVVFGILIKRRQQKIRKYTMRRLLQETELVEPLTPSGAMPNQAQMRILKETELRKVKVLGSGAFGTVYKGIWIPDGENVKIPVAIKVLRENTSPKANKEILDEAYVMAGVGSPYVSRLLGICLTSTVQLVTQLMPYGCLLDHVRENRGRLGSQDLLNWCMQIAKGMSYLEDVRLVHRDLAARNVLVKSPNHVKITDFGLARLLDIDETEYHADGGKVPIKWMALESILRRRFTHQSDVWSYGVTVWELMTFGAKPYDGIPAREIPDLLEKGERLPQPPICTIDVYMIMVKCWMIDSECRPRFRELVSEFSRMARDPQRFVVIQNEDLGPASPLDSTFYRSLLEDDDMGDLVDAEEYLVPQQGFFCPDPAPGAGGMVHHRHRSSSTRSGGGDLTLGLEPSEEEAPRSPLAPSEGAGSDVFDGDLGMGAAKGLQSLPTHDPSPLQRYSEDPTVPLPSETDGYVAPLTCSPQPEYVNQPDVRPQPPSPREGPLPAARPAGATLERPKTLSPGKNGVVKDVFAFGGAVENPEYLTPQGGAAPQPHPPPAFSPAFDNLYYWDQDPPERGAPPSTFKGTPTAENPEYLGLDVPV
Sequence of Insulin-like growth factor 1 receptor (P08069 31-736 limits assumed): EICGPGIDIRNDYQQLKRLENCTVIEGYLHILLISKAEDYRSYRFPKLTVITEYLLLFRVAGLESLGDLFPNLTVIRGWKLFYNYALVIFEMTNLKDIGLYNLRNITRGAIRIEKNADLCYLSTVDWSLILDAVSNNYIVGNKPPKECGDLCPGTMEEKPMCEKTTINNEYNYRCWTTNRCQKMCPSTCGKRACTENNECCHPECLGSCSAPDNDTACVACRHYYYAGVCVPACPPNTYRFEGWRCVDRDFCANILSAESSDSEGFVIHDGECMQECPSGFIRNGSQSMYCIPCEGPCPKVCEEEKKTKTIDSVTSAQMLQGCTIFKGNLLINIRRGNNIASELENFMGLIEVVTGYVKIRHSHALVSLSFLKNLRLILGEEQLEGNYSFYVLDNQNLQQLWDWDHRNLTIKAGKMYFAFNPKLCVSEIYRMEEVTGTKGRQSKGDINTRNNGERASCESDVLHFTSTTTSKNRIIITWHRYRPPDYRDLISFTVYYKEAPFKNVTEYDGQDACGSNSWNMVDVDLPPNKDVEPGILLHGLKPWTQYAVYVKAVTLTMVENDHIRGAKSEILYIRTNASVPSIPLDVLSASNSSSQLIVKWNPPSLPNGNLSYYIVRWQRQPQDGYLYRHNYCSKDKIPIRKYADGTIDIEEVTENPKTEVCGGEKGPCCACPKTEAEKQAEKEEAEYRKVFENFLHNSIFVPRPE
Sequence of Insulin-like growth factor 1 receptor (P08069 741-1367 limits assumed): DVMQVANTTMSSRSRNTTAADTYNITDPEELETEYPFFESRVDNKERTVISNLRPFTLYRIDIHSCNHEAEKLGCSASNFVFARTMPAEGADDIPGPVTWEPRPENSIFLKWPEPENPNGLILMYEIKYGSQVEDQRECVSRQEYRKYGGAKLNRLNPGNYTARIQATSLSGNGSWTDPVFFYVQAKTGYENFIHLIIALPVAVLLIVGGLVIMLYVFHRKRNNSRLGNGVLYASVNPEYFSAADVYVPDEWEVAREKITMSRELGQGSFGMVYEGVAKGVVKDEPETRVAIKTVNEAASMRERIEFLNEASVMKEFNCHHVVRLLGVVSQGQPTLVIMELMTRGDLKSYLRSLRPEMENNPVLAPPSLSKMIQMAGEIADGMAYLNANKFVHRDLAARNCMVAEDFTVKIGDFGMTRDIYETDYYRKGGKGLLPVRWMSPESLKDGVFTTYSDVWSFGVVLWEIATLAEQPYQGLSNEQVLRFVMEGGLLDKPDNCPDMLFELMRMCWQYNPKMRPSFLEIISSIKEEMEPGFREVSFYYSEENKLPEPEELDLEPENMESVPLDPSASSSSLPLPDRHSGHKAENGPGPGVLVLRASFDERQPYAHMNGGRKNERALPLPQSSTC
Sequence of Serine/threonine-protein kinase PLK1 (P53350 whole entry): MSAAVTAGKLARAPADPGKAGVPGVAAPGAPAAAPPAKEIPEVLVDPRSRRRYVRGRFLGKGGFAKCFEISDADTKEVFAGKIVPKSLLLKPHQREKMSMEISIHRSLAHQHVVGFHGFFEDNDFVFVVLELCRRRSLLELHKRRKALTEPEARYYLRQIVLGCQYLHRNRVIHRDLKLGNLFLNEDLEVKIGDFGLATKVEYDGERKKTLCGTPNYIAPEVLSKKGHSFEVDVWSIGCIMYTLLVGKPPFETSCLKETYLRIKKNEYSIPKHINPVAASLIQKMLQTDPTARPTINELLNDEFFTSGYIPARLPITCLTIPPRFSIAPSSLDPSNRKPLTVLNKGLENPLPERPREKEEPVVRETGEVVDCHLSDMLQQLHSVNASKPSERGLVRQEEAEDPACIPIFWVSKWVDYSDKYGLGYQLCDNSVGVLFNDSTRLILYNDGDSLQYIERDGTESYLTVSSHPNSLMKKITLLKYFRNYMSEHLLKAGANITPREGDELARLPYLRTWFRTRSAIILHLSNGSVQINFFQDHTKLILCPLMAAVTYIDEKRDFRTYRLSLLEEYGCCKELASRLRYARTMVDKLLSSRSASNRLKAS
Sequence of Hepatocyte growth factor receptor (P08581 whole entry): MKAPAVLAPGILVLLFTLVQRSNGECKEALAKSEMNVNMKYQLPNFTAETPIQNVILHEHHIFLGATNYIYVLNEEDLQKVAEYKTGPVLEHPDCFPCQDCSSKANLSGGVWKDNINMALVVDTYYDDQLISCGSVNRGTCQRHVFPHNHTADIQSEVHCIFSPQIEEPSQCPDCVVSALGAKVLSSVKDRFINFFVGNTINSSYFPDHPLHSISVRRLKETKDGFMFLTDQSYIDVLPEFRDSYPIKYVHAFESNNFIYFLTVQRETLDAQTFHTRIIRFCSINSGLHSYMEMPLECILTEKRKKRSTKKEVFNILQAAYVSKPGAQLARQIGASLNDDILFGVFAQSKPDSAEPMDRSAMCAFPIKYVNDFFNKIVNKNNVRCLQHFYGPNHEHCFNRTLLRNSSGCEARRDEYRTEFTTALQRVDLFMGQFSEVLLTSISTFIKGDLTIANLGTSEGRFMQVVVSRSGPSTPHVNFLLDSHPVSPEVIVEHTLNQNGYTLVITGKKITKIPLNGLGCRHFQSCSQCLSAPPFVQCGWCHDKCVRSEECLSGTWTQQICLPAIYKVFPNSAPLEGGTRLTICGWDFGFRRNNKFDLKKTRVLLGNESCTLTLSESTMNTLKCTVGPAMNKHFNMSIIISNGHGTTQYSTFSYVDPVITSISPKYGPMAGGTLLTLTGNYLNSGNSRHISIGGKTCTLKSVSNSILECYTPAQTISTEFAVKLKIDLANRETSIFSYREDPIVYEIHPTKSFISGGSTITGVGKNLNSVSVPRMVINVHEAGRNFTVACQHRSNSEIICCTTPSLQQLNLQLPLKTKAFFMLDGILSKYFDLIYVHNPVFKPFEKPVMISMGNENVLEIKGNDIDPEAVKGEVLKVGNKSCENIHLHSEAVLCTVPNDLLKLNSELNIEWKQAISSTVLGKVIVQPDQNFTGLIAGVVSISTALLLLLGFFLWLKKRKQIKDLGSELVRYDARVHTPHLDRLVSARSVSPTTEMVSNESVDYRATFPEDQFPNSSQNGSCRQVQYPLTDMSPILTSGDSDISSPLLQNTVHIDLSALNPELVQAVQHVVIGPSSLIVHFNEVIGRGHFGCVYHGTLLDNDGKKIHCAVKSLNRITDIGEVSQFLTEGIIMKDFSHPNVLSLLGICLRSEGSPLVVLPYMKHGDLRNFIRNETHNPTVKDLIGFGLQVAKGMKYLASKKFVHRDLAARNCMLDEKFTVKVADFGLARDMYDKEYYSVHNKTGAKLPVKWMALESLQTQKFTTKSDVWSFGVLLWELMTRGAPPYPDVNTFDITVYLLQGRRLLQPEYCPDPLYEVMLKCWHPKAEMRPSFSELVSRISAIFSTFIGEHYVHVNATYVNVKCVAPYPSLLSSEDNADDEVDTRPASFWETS

COc1cc(O)c2c(c1)-c1cc(O)c(O)cc1COC2=O [Alterlactone]
pIC50 [1]: < 4.46 | pIC50 [2]: < 4.46 | pIC50 [3]: < 4.46 | pIC50 (Insulin receptor): < 4.46 | pIC50 [4]: < 4.46 | pIC50 [5]: < 4.46 | pIC50 [6]: < 4.46 | pIC50 [7]: < 4.46 | pIC50 [8]: < 4.46 | pIC50 [9]: < 4.46 | pIC50 [10]: < 4.46 | pIC50 (Aurora kinase A): < 4.46 | pIC50 [11]: < 4.46 | pIC50 [12]: < 4.46

COc1cc(O)c2c(c1)C1(OC2=O)C(=O)C(=O)CC1C (stereo unspecified) [TALAROFLAVONE]
pIC50 [2]: < 4.44 | pIC50 [3]: < 4.44 | pIC50 [4]: < 4.44 | pIC50 [5]: < 4.44 | pIC50 [6]: < 4.44 | pIC50 [7]: < 4.44 | pIC50 [8]: < 4.44 | pIC50 [9]: < 4.44 | pIC50 [10]: < 4.44 | pIC50 (Aurora kinase A): < 4.44 | pIC50 [11]: < 4.44 | pIC50 [12]: < 4.44
